ChEMBL document CHEMBL2321840, “Synthesis and structure-activity relationships of indazole arylsulfonamides as allosteric CC-chemokine receptor 4 (CCR4) antagonists” (J Med Chem, 2013)
Values after ≈ are worked out from the molar mass of the structure shown.

Key:
[1] = Kinetic solubility of the compound by chemiluminescent nitrogen detection assay; format: physicochemical; conditions: for solubility kinetic: read-out: Kinetic_solubility
[2] = molecular target: T1, C-C chemokine receptor type 4 (Homo sapiens, UniProt P51679); assay: Antagonist activity at human recombinant CCR4 receptor expressed in CHO cell membranes by [35S]GTPgammaS binding assay; format: functional
T1 sequence (P51679 whole entry): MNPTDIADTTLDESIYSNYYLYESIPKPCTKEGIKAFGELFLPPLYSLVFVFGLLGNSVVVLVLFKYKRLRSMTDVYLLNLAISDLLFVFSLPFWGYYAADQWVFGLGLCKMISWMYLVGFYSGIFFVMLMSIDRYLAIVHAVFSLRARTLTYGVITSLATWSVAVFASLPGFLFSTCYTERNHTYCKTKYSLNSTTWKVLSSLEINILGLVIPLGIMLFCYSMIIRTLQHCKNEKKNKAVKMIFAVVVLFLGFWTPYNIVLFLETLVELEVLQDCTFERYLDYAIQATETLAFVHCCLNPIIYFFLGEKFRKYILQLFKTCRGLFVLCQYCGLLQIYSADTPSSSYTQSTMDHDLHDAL

[3] = molecular target: T1, C-C chemokine receptor type 4; assay: Antagonist activity at CCR4 receptor in human whole blood assessed as F-actin polymerization after 30 mins by FACS-based flow cytometric analysis; conditions: for Kb: read-out: pA2 (converted)
[4] = Lipophilicity, log D of the compound by chromatographic analysis; format: physicochemical
Summary of the method: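 Chromatographic log D measured at pH 7.4.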

[5] = Dissociation constant, pKa of the compound; format: physicochemical
in vivo [6] = conditions: beagle, dog, iv, 0.5 mg/kg
[7] = Plasma protein binding in human by equilibrium dialysis technique; format: ADME, cell-free; conditions: read-out: PPB (converted)
Summary of the method: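 Rapid equilibrium dialysis in CD rat, beagle dog or human plasma, with compound at a nominal 1 μg/mL; n = 3.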

in vivo [8] = conditions: beagle, dog, iv, 0.5 mg/kg; remark: listed apart in the source
[9] = Volume of distribution at steady state in CD rat at 1 mg/kg, iv and 1 mg/kg, po; format: ADME, organism-based; conditions: in vivo, read-out: Vdss
Summary of the method: (§1)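 CD rat pharmacokinetics, with compounds given as solutions in DMSO–PEG200–H₂O (5:45:50); one analogue used a 10:40:50 ratio.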

in vivo [10] = conditions: CD, rat, iv, 1 mg/kg
[11] = Volume of distribution at steady state in Beagle dog at 0.5 mg/kg, iv; format: ADME, organism-based, Canis lupus familiaris; set-up: dose 0.5 mg/kg, route intravenous; conditions: beagle, in vivo, read-out: Vdss
[12] = Oral bioavailability in CD rat at 1 mg/kg; format: ADME, organism-based; conditions: in vivo; summary of the method: as §1
in vivo [13] = conditions: CD, rat, iv, 1 mg/kg; remark: listed apart in the source

Row | solubility kinetic [1] [µg/mL] | IC50 [2] [nM] | chromatographic logD [4] | Kb [3] [nM] | pKa [5] | other results | Structure (SMILES)
1 | – | – | – | – | – | Kinetic_solubility [1]: >= 203 ug ml-1; pIC50 ([2]; cho): 8.2; pA2 [3]: 6.6 | COc1cccc2c1c(NS(=O)(=O)c1ccc(Cl)s1)nn2Cc1cccc(CNC(=O)C2COCCN2C)c1 (single isomer, unassigned; isomer A)
2 | ≥ 250 | 25.1 | 3.9 | 562 | – | – | COc1cccc2c1c(NS(=O)(=O)c1ccc(Cl)s1)nn2Cc1cccc(CNC(=O)[C@H]2COCCN2)c1
3 | ≥ 139 | 79.4 | 3 | 5010 | 5.62 | – | CC(=O)NCc1cccc(Cn2nc(NS(=O)(=O)c3ccc(Cl)s3)c3c(F)cccc32)c1
4 | ≥ 159 | 100 | 2.9 | – | 5.46 | – | CC(=O)NCc1cccc(Cn2nc(NS(=O)(=O)c3ccc(Cl)s3)c3c(C(C)(C)O)cccc32)c1
5 | ≥ 155 | 316 | 2.5 | – | 5.4 | – | CC(=O)NCc1cccc(Cn2nc(NS(=O)(=O)c3ccc(Cl)s3)c3c(C#N)cccc32)c1
6 | 36 (≈ 66.6 µM) | 15.8 | 4.5 | 1260 | 7.26 | – | COc1cccc2c1c(NS(=O)(=O)c1ccc(C)c(F)c1)nn2Cc1cccc(CNC(=O)C(C)(C)O)c1
7 | ≥ 161 | 39.8 | 4.1 | 1000 | – | – | COc1cc(F)cc2c1c(NS(=O)(=O)c1ccc(Cl)s1)nn2Cc1cccc(CNC(C)=O)c1
8 | ≥ 182 | 126 | 3 | – | – | – | COc1cccc2c1c(NS(=O)(=O)c1ccc(Cl)s1)nn2Cc1cccc(CNC(C)=O)n1
9 | ≥ 153 | 39.8 | 4.9 | 794 | – | – | COc1cccc2c1c(NS(=O)(=O)c1ccc(Cl)s1)nn2Cc1cccc(CNC(=O)C2CCCO2)c1 (centres undefined)
10 | ≥ 141 | 158 | 2.6 | > 10000 | – | – | COc1cccc2c1c(NS(=O)(=O)c1ccc(Cl)s1)nn2Cc1cc(CNC(C)=O)ccn1
11 | ≥ 173 | 20 | 4 | 1000 | – | – | COc1cccc2c1c(NS(=O)(=O)c1ccc(Cl)s1)nn2Cc1cccc(CNC(=O)C2COC2)c1
12 | – | – | 2.9 | – | – | – | COc1ccc(COc2nc(Br)cnc2NS(=O)(=O)c2ccc(C)cc2)cc1OCCN(C)C
13 | ≥ 174 | 39.8 | 4.1 | 631 | – | – | COc1c(F)ccc2c1c(NS(=O)(=O)c1ccc(Cl)s1)nn2Cc1cccc(CNC(=O)C(C)(C)O)c1
14 | ≥ 180 | 15.8 | 3.3 | 141 | – | half-life (in vivo [6]): 2.4 h; fraction unbound [7]: 0.04; clearance (in vivo [8]): 18 mL/min/kg; Vd [9]: 0.84 L/kg; half-life (in vivo [10]): 1.3 h; Vd [11]: 5 L/kg; bioavailability [12]: 29%; clearance (in vivo [13]): 15 mL/min/kg | COc1cccc2c1c(NS(=O)(=O)c1ccc(Cl)s1)nn2Cc1cccc(CNC(=O)C(C)(C)N)c1
15 | 57 (≈ 110 µM) | 100 | 4.8 | – | – | – | CC(=O)NCc1cccc(Cn2nc(NS(=O)(=O)c3ccc(Cl)s3)c3c(C(C)=O)cccc32)c1
16 | ≥ 199 | 12.6 | 4.1 | 3160 | – | – | COc1c(F)ccc2c1c(NS(=O)(=O)c1ccc(Cl)s1)nn2Cc1cccc(CNC(C)=O)c1

Row | solubility kinetic [1] [µg/mL] | IC50 [2] [nM] | chromatographic logD [4] | Kb [3] [nM] | pKa [5] | other results | Structure (SMILES)
17 | ≥ 208 | 20 | 2.7 | 501 | 5.62 | Vd [9]: 3.5 L/kg; half-life (in vivo [10]): 3.7 h; bioavailability [12]: 35%; clearance (in vivo [13]): 13 mL/min/kg | CC(=O)NCc1cccc(Cn2nc(NS(=O)(=O)c3ccc(Cl)s3)c3c(C(C)O)cccc32)c1 (centres undefined)
18 | ≥ 113 | 6.31 | 2.6 | 1000 | 5.66 | – | CC(=O)NCc1cccc(Cn2nc(NS(=O)(=O)c3ccc(Cl)s3)c3c(CO)cccc32)c1
19 | ≥ 226 | 31.6 | 3.8 | 6310 | 6.03 | – | CC(=O)NCc1cccc(Cn2nc(NS(=O)(=O)c3ccc(Cl)s3)c3c(Cl)cccc32)c1
20 | ≥ 198 | 50.1 | 4.5 | – | 7.06 | – | COc1cccc2c1c(NS(=O)(=O)c1cccc(Cl)c1)nn2Cc1cccc(CNC(=O)C(C)(C)O)c1
21 | ≥ 166 | 12.6 | 2.9 | 794 | 6.12 | Vd [9]: 1.2 L/kg; half-life (in vivo [10]): 1.2 h; bioavailability [12]: 12%; clearance (in vivo [13]): 19 mL/min/kg | CC(=O)NCc1cccc(Cn2nc(NS(=O)(=O)c3ccc(Cl)s3)c3c(O)cccc32)c1
22 | 124 (≈ 227 µM) | 31.6 | 4.5 | – | – | – | COc1cccc2c1c(NS(=O)(=O)c1ccc(Cl)s1)nn2Cc1cccc(CNC(=O)C2CCO2)c1 (centres undefined)
23 | 122 (≈ 235 µM) | 251 | 4.3 | – | – | – | COc1cccc2c1c(NS(=O)(=O)c1ccc(Cl)s1)nn2Cc1cccc(CNC2COC2)c1
24 | ≥ 193 | 31.6 | 4.4 | 501 | – | – | COc1cccc2c1c(NS(=O)(=O)c1ccc(Cl)s1)nn2Cc1cccc(CNC(=O)C2CCOCC2)c1
25 | 157 (≈ 272 µM) | 398 | 4.7 | – | 6.82 | – | COc1cccc2c1c(NS(=O)(=O)c1cccc(Cl)c1Cl)nn2Cc1cccc(CNC(=O)C(C)(C)O)c1
26 | ≥ 177 | 79.4 | 4 | – | – | – | COc1ccc(F)c2c1c(NS(=O)(=O)c1ccc(Cl)s1)nn2Cc1cccc(CNC(C)=O)c1
27 | ≥ 188 | 100 | 3.7 | 7940 | 5.6 | – | CC(=O)NCc1cccc(Cn2nc(NS(=O)(=O)c3ccc(Cl)s3)c3c(C(F)F)cccc32)c1
28 | 76 (≈ 132 µM) | 398 | 5.1 | – | 6.76 | – | COc1cccc2c1c(NS(=O)(=O)c1ccc(Cl)c(Cl)c1)nn2Cc1cccc(CNC(=O)C(C)(C)O)c1
29 | ≥ 117 | 251 | 3.3 | – | 5.93 | – | CC(=O)NCc1cccc(Cn2nc(NS(=O)(=O)c3ccc(Cl)s3)c3ccccc32)c1
30 | ≥ 161 | 100 | 2.5 | – | – | – | COc1cccc2c1c(NS(=O)(=O)c1ccc(Cl)s1)nn2Cc1ccnc(CNC(C)=O)c1
31 | – | – | 2.9 | – | – | – | O=C([C@H]1CCCCN1)N1CCN(c2nc(NCc3ccc(Cl)cc3Cl)c3cccnc3n2)CC1
